Data published in PubChem BioAssay AID624105 (Broad Institute, 2012).
Activity calls are given as the source filed them.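 The calls were made as follows: active = growth reading drops at least 35% at both 405 and 600 nm in duplicate, reached below 10 µM; inactive = the rest, including effects in the opposite direction.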

System: not listed separately
Assay: mexAB-OprM mutant growth inhibition with EDDHA – PAK mexAB-OprM pump mutant, OD600, dry powder, dose response (AID 624105)
Conditions: P. aeruginosa PAK mexAB-oprM +EDDHA growth, OD600, 28 h; at 100 µM (top of the series)
Method in brief: (§1)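 system = P. aeruginosa PAK ΔmexAB-oprM | buffer or medium = succinate M9, pH 7.0, with 2 µM EDDHA iron chelator | schedule = bacteria exposed to compounds 28 h at 30 °C | compound = dose series, final compound 15 nM up to 100 µM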

| SMILES | growth change, negative = inhibition |
| --- | --- |
| COCCOCCC(C#N)c1ccc(Cl)cc1 (centres undefined) | -6.59% (inactive) |
| Clc1ccc(C(c2cccc(Cl)n2)c2nn[nH]n2)cc1 (centres undefined) | 11.1% (inactive) |
| N#CC(c1ccc(C(F)(F)F)c(Cl)n1)c1ccccc1OC(F)(F)F (centres undefined) | -14.9% (inactive) |
| CN(C)CCCC(C#N)c1ccc(Cl)cc1 (centres undefined) | -3.26% (inactive) |
| CCCCC(C#N)c1ccccn1 (centres undefined) | -13.4% (inactive) |

System: P. aeruginosa PAK mexAB-oprM +EDDHA growth, OD600, 28 h
Assay: as above
Conditions: not given
Method in brief: as §1

| SMILES | AC35 |
| --- | --- |
| N#CC(c1cccc(C(F)(F)F)n1)c1ccc(Cl)cc1F (centres undefined) | 8.69 µM |
| N#CC(c1cccc(Cl)n1)c1ccc(Cl)cc1F (centres undefined) | 7.15 µM |
| COCCOCCC(C#N)c1ccc(F)cc1 (centres undefined) | 51.9 µM |
| N#CC(c1ccc(Cl)cc1)N1CCCC1 (centres undefined) | > 100 µM (inactive) |
| CCCCC(C#N)c1ccc(F)cn1 (centres undefined) | 51.7 µM |
| COCCC(C#N)c1ccc(F)cc1 (centres undefined) | 95.8 µM |
| N#CC(c1ccc(Cl)cc1)c1cccc(C(F)(F)F)n1 (centres undefined) | 12 µM |
| N#CC(c1ccc(Cl)cc1)c1cccc(Cl)n1 (centres undefined) | 8.36 µM |
| N#CC(c1ccc(Cl)cc1)c1ccccn1 (centres undefined) | 31 µM |
| N#CC(c1ccc(Cl)cc1)c1ncccc1Cl (centres undefined) | 6.05 µM |
| N#CC(c1ccc(F)cc1)c1cccc(C(F)(F)F)n1 (centres undefined) | 6.72 µM |
| N#Cc1cccc(C(C#N)c2ccc(F)cc2)n1 (centres undefined) | 54.9 µM |
| CN(C)CCCC(C#N)c1ccc(F)cc1 (centres undefined) | 49.5 µM |
| N#CC(c1ccc(F)cc1)c1cccc(Cl)n1 (centres undefined) | 11.5 µM |
